KCNK9 inh: KCNK9 potassium channel inhibitors, primary screen, HEK293 cells, thallium flux; B-score at 10 µM; Potassium channel subfamily K member 9 (Homo sapiens), Q9NPC2; FluxOR thallium flux fluorescence; stronger effect = lower value; hit rate 1.2% among 310,000;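 active means ratio B-score over 3 SD below the library mean, with starting fluorescence within 5 SD of its mean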;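 further: negative B-score means less thallium flux so channel inhibition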
hERG rescue: hERG rescue from dofetilide block, primary screen, cell-based, CHO-hERG, FluxOR thallium flux, dofetilide IC70. Voltage-gated inwardly rectifying potassium channel KCNH2 (Homo sapiens), Q12809. dofetilide IC70 present. activation (rescue from dofetilide block), less the hit threshold, % at 10 µM. hit rate 0.51% among 310,000. AID 1511, 2009;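 active means activation above the mean of controls blocked by dofetilide plus 5 SD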;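 further: thallium influx through hERG after potassium depolarization seen as dye fluorescence rise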
KCNK3 block: human KCNK3 channel inhibitors, primary screen, CHO cells, FluxOR thallium flux, B-score | B-score at 10 µM | AID 602410, 2012 | hit rate 0.84% among 340,000 | FluxOR fluorescence; stronger effect = lower value | Potassium channel subfamily K member 3 (Homo sapiens), O14649;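 active means B-score under library mean minus 4 SD, starting fluorescence ratio at most library mean plus 5 SD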;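 further: more negative B-score means stronger inhibition of thallium flux through KCNK3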
KCNQ1 act: potentiators or activators of KCNQ1 channel, primary screen, cell-based, thallium flux, high-throughput. hit rate 0.35% among 310,000. CHO-K1 KCNQ1, thallium flux FluxOR fluorescence; stronger effect = higher value. Potassium voltage-gated channel subfamily KQT member 1 (Homo sapiens), P51787. B-score at 10 µM;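 active means fluorescence ratio B-score, a plate-corrected score, at least three library SD, with initial intensity B-score within 5 SD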
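Assay system: CHO-K1 cells stably expressing KCNQ1; Medium: assay buffer with matched DMSO; Also added: K+/Tl+ depolarizing stimulus; Dosing: single dose; Timing: dye 90 min, compound 20 min, room temperature; Measured by: kinetic FluxOR thallium fluorescence, 10-s 1-Hz baseline, 110-s post-stimulus read; Read-out: peak-minus-minimum fluorescence over initial fluorescence, negative-control normalized, B-scored.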
KCNQ1 block: inhibitors of human KCNQ1 channel, primary screen, cell-based, thallium flux, high-throughput | Potassium voltage-gated channel subfamily KQT member 1 (Homo sapiens), P51787 | B-score at 10 µM | CHO-K1 KCNQ1, FluxOR thallium flux fluorescence; stronger effect = higher value | hit rate 1.3% among 310,000;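 active means compounds whose thallium flux B-score, printed positive for inhibition, exceeds three library SD while starting fluorescence stays within three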;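 further: channel opened by potassium depolarization with thallium stimulus after 20 min compound exposure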
PHOSPHO1 inh: PubChem AID 1565. hit rate 1.1% among 290,000. Phosphoethanolamine/phosphocholine phosphatase (Homo sapiens), Q8TCT1. inhibition, % at 13.3 µM. recombinant PHOSPHO1, absorbance phosphatase assay; in the data active means inhibition above about 60%
Target sequence (Q8TCT1 whole entry, looked up): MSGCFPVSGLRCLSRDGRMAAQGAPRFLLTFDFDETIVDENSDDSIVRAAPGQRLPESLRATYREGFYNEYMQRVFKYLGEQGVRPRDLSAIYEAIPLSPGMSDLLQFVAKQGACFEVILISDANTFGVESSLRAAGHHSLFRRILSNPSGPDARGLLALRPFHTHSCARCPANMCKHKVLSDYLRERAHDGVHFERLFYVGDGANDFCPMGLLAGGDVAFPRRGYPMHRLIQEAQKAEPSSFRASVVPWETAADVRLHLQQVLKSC
* = called active by the depositor; i = inactive; x = no result given. Most compounds without a hit are left out; they make up all but 4% or so of the library.

SMILES	KCNK9 inh	hERG rescue	KCNK3 block	KCNQ1 act	KCNQ1 block	PHOSPHO1 inh
CCCNc1c(NC(=O)COc2ccc(Cl)cc2)c(=O)oc2ccccc12	i	-2.6	i	i	i	29.0
O=C(Nc1ccc2oc(-c3cccnc3)nc2c1)c1ccc(Br)o1	i	-6.0	i	i	i	-6.7
CC(=O)Nc1cccc(OCC(=O)Nc2cccc(S(=O)(=O)N3CCCC3)c2)c1	x	x	i	x	x	x
Cc1nnc(Nc2ccccn2)c2ccccc12	i	-8.5	i	i	i	-8.3
O=C(COc1ccc(Cl)cc1Cl)NC(=S)N1CCCc2ccccc21	i	13.1*	i	i	i	32.6
CC(/C=C(\NC(=O)c1ccccc1)C(=O)N=Nc1c(O)[nH]c2ccc(C)cc12)=C\c1ccccc1	i	-22.8	i	i	6*	91.1*
CCCn1c(=O)c(C(=O)NCCCc2ccccc2)c(O)c2ccccc21	i	-6.0	i	i	7*	44.0
CCCNC(=O)NC(=O)CN1CCCC1c1ccc2c(c1)OCCO2 (centres undefined)	i	-3.1	i	i	i	32.3
O=C(Nc1ncc(Br)s1)C(Cc1ccccc1)n1cccc1 (centres undefined)	i	11.1*	i	31*	i	-9.2
Cc1nc2sccn2c(=O)c1S(=O)(=O)Nc1ccc(N2CCN(C(=O)C(C)C)CC2)cc1	i	-10.8	i	i	i	36.0
COc1ccc2sc(C)[n+](C)c2c1	i	4.6*	i	i	i	-18.8
Cc1ccccc1NC(=O)Nc1cnccn1	i	-10.9	i	i	i	41.4
CCOC(=O)CSc1nc2c(sc3ccccc32)c(=O)n1CCCN1CCOCC1	i	4.9*	i	i	i	-17.3
O=c1c2c([N+](=O)[O-])cc([N+](=O)[O-])cc2sn1-c1ccc(Br)cc1	x	x	i	x	x	88.7*
CCOC(=O)C1=NNC(C(=O)c2ccccc2)C1c1ccc(Cl)cc1 (centres undefined)	i	-5.0	i	i	i	17.7
CCN(CCS(=O)(=O)c1ccc(Cl)cc1)C(=O)Nc1ccc(Cl)cc1	i	-12.8	i	i	i	22.0
CCOc1ccccc1Nc1nc(-c2sc(NC(=O)c3ccccc3)nc2C)cs1	i	-10.3	x	i	i	87.7*
COc1ccc(N2C(=O)CC(Cc3ccccc3)C2=O)cc1 (centres undefined)	i	-5.3	i	i	i	-8.4
CCOc1ccc(/C=N/NC(=O)NC23CC4CC(CC(C4)C2)C3)cc1O	i	-20.6	i	i	9*	11.1
Cc1nc(CNC(=O)CC2C(=O)NCCN2Cc2ccc(F)cc2)cs1 (centres undefined)	i	-9.2	i	i	i	65.8*
Cc1nnsc1C(=O)Nc1ccccc1	i	-3.5	i	i	i	-68.2
O=S(=O)(c1ccc(F)c(F)c1)N1CCN(Cc2ccc3c(c2)OCO3)CC1	i	-6.1	i	i	i	-17.7
CC(=O)Nc1ccc(SCC(=O)NCC2(N3CCCCC3)CCCCC2)cc1	x	x	i	x	x	x
Cc1ccc(NC(=O)c2cc(C)n(-c3cccc(C)c3)c2C)cc1	i	-11.1	i	i	i	-1.5
O=c1cc(N2CCCCC2)c(-c2ccccc2)nn1Cc1cccc(Cl)c1	i	-3.7	i	i	i	28.7
O=C(O)CCN1C(=O)/C(=C\c2ccc(-c3nc4ccccc4s3)o2)SC1=S	i	-18.6	i	i	i	94.5*
COc1cccc(Nc2nc(-c3sc(N)nc3C)cs2)c1	i	-27.7	i	i	i	65.8*
